We go through 4 molecules from ChEMBL document CHEMBL1255444, “In vitro antibacterial activities of JNJ-Q2, a new broad-spectrum fluoroquinolone” (Antimicrob Agents Chemother, 2010).

Values after ≈ are worked out from the molar mass of the structure shown. Active and inactive are the calls of the source. No cut-off for these calls is given here.

The subject of assay [1] is Staphylococcus aureus. Nature of the assay: Antibacterial activity against methicillin-resistant Staphylococcus aureus isolate OC8525 harboring wild type quinolone resistance-determining region assessed as >= 4 fold increase in bactericidal activity by broth microdilution method in presence of 20 ug/ml reserpine. The assay is classed as functional, organism-based. Background: Broth dilution looks for growth in wells or tubes with falling amounts of substance.

Assay [2] concerns Staphylococcus aureus. The assay can be described thus: Antibacterial activity against methicillin-resistant Staphylococcus aureus isolate OC11696 assessed as >= 4 fold increase in bactericidal activity by broth microdilution method in presence of 20 ug/ml reserpine. In kind it is functional, organism-based.
The subject of assay [3] is Staphylococcus aureus. The assay can be described thus: Antibacterial activity against methicillin-resistant Staphylococcus aureus isolate OC12501 assessed as >= 4 fold increase in bactericidal activity by broth microdilution method in presence of 20 ug/ml reserpine. In kind it is functional, organism-based.
Assay [4] has as its system Staphylococcus aureus. The assay can be described thus: Antibacterial activity against methicillin-resistant Staphylococcus aureus isolate OC8530 harboring gyrA S84L and parC I143V mutant gene assessed as >= 4 fold increase in bactericidal activity by broth microdilution method in presence of 20 ug/ml reserpine. In kind it is functional, organism-based.
For assay [5], the system named is Staphylococcus aureus. Nature of the assay: Antibacterial activity against methicillin-resistant Staphylococcus aureus isolate OC4222 harboring gyrA S84L and parC S80F mutant gene assessed as >= 4 fold increase in bactericidal activity by broth microdilution method in presence of 20 ug/ml reserpine. In kind it is functional, organism-based.
For assay [6], the system named is Staphylococcus aureus. Nature of the assay: Antibacterial activity against methicillin-resistant Staphylococcus aureus isolate OC17042 harboring gyrA S84L/G106D, parC S80F and parE D732N mutant gene assessed as >= 4 fold increase in bactericidal activity by broth microdilution method in presence of 20 ug/ml reserpine. The assay is classed as functional, organism-based.

The test system of assay [7] is Staphylococcus aureus. The assay can be described thus: Antibacterial activity against methicillin-resistant Staphylococcus aureus isolate OC11521 harboring gyrA S84L/S85P, parC E84G mutant gene assessed as >= 4 fold increase in bactericidal activity by broth microdilution method in presence of 20 ug/ml reserpine. In kind it is functional, organism-based.
Assay [8] deals with Streptococcus pneumoniae. Nature of the assay: Antibacterial activity against ciprofloxacin-resistant Streptococcus pneumoniae by broth microdilution method. The assay is classed as functional. In a few lines: (§1)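 CLSI M07-A7 broth microdilution MIC. Medium was cation-adjusted Mueller-Hinton broth. For S. pneumoniae it was Mueller-Hinton supplemented with 5% lysed horse blood. CLSI quality-control strains were included as appropriate.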

The subject of assay [9] is Staphylococcus aureus. Nature of the assay: Antibacterial activity against Staphylococcus aureus […] by broth microdilution method. In kind it is functional. In a few lines:
as §1

For assay [10], the system named is Staphylococcus aureus. Nature of the assay: Antibacterial activity against methicillin-resistant Staphylococcus aureus by broth microdilution method. In kind it is functional. In short, it runs like this: as §1
Assay [11] has as its system Staphylococcus aureus. The assay can be described thus: Antibacterial activity against methicillin-, ciprofloxacin-resistant Staphylococcus aureus by broth microdilution method. In kind it is functional. In short, it runs like this: as §1
Assay [12] deals with Staphylococcus epidermidis. The assay can be described thus: Antibacterial activity against methicillin-susceptible Staphylococcus epidermidis by broth microdilution method. In kind it is functional.
For assay [13], the system named is Staphylococcus epidermidis. Nature of the assay: Antibacterial activity against methicillin-resistant Staphylococcus epidermidis by broth microdilution method. In kind it is functional.
In assay [14] the test system is Staphylococcus epidermidis. Nature of the assay: Antibacterial activity against methicillin-, ciprofloxacin-resistant Staphylococcus epidermidis by broth microdilution method. The assay is classed as functional.
A further assay deals with Streptococcus pyogenes. The assay can be described thus: Antibacterial activity against Streptococcus pyogenes by broth microdilution method. The assay is classed as functional. In short, it runs like this:
(§2)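 MICs by CLSI M07-A7 broth microdilution in cation-adjusted Mueller-Hinton medium. For S. pneumoniae the medium was supplemented with 5% lysed horse blood. CLSI quality control strains were run alongside as appropriate.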

The test system of another assay is Streptococcus agalactiae. Nature of the assay: Antibacterial activity against Streptococcus agalactiae by broth microdilution method. In kind it is functional. In a few lines: as §2
The nature of assay [15]: Antibacterial activity against Streptococcus sp. group C by broth microdilution method. In kind it is functional. In a few lines: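 MICs by broth microdilution following CLSI M07-A7 in cation-adjusted Mueller-Hinton medium, using isolates from the J&JPRD culture collection. CLSI quality control strains were included as appropriate.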
For another assay, the system named is Enterococcus faecalis. The assay can be described thus: Antibacterial activity against Enterococcus faecalis ATCC 29212 by broth microdilution method. The assay is classed as functional. In short, it runs like this: as §2
The next assay has as its system Enterococcus faecium. The assay can be described thus: Antibacterial activity against Enterococcus faecium by broth microdilution method. The assay is classed as functional. In a few lines: as §2
The test system of another assay is Haemophilus influenzae. Nature of the assay: Antibacterial activity against Haemophilus influenzae by broth microdilution method. In kind it is functional. In short, it runs like this: as §2
The subject of another assay is Moraxella catarrhalis. The assay can be described thus: Antibacterial activity against Moraxella catarrhalis by broth microdilution method. The assay is classed as functional. In short, it runs like this:
as §2

The next assay concerns Escherichia coli. The assay can be described thus: Antibacterial activity against ciprofloxacin-resistant Escherichia coli by broth microdilution method. The assay is classed as functional. In short, it runs like this: as §1
The test system of the next assay is Klebsiella aerogenes. Nature of the assay: Antibacterial activity against Enterobacter aerogenes by broth microdilution method. The assay is classed as functional. In short, it runs like this: as §2
A further assay concerns Serratia marcescens. The assay can be described thus: Antibacterial activity against Serratia marcescens by broth microdilution method. The assay is classed as functional. In short, it runs like this:
as §2

A further assay relates to Proteus mirabilis. Nature of the assay: Antibacterial activity against Proteus mirabilis by broth microdilution method. In kind it is functional. In a few lines: as §2
For another assay, the system named is Providencia stuartii. The assay can be described thus: Antibacterial activity against Providencia stuartii by broth microdilution method. In kind it is functional. In short, it runs like this:
as §2

In a further assay the test system is Citrobacter freundii. Nature of the assay: Antibacterial activity against Citrobacter freundii by broth microdilution method. In kind it is functional. In short, it runs like this:
as §2

A further assay deals with Pseudomonas aeruginosa. Nature of the assay: Antibacterial activity against Pseudomonas aeruginosa ATCC 27853 by broth microdilution method. In kind it is functional. In short, it runs like this: as §2
Assay [16] has as its system Staphylococcus aureus. The assay can be described thus: Antibacterial activity against methicillin-resistant Staphylococcus aureus isolate OC8532 harboring wild type quinolone resistance-determining region by agar dilution method. In kind it is functional. In a few lines:
(§3)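 CLSI agar dilution MIC on cation-adjusted Mueller-Hinton medium. These were the MIC values used for the resistance studies, and CLSI quality-control strains were included as appropriate.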
A general note: In agar dilution the substance is mixed into plates at graded concentrations.

For assay [17], the system named is Staphylococcus aureus. The assay can be described thus: Antibacterial activity against methicillin-resistant Staphylococcus aureus isolate OC8525 harboring wild type quinolone resistance-determining region by agar dilution method. In kind it is functional. In a few lines: as §3
In assay [18] the test system is Staphylococcus aureus. Nature of the assay: Antibacterial activity against methicillin-resistant Staphylococcus aureus isolate OC11150 harboring gyrA S84L and parC S80Y mutant gene by agar dilution method. In kind it is functional. In a few lines: (§4)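 MICs for the resistance-selection studies were determined by CLSI agar dilution on Mueller-Hinton medium. For S. pneumoniae the medium was supplemented with 5% lysed horse blood. For MRSA fluctuation-assay strains an arithmetic agar dilution scheme was used for a more precise MIC.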

The test system of assay [19] is Staphylococcus aureus. The assay can be described thus: Antibacterial activity against methicillin-resistant Staphylococcus aureus isolate OC15425 harboring gyrA S84L and parC S80F mutant gene by agar dilution method. The assay is classed as functional. In short, it runs like this: as §4
For assay [20], the system named is Streptococcus pneumoniae. The assay can be described thus: Antibacterial activity against Streptococcus pneumoniae ATCC 49619 by broth microdilution method. In kind it is functional. In a few lines: as §2

As to `CC[n+]1c(-c2ccccc2)c2cc(N)ccc2c2ccc(N)cc21`, the outcome in the assay with Staphylococcus aureus [1], with Staphylococcus aureus [2], in the assay with Staphylococcus aureus [3], in the assay on Staphylococcus aureus [4], with Staphylococcus aureus [5] and with Staphylococcus aureus [6] was Active. Besides, the outcome in the assay with Staphylococcus aureus [7] was Active.

`CCn1cc(C(=O)O)c(=O)c2cc(F)c(N3CCNCC3)cc21`: the result in the assay on Staphylococcus aureus [1], in the assay on Staphylococcus aureus [2], in the assay with Staphylococcus aureus [3], with Staphylococcus aureus [4], in the assay on Staphylococcus aureus [5] and in the assay with Staphylococcus aureus [6] was Active. In addition, the outcome in the assay with Staphylococcus aureus [7] was Active.

With `O=C(O)c1cn(C2CC2)c2cc(N3CCNCC3)c(F)cc2c1=O` [CIPROFLOXACIN], the MIC50 against Streptococcus pneumoniae [8] was 32 µg/mL (≈ 96.6 µM); in the assay with Staphylococcus aureus [9] it was 16 µg/mL (≈ 48.3 µM); with Staphylococcus aureus [10] it was 16 µg/mL (≈ 48.3 µM); in the assay on Staphylococcus aureus [11] it was > 32 µg/mL; in assay [12], 0.25 µg/mL (≈ 0.754 µM); in assay [13] it was 16 µg/mL (≈ 48.3 µM). Besides, the MIC50 in assay [14] was found to be 64 µg/mL (≈ 193 µM); in the assay with Streptococcus pyogenes it was 0.5 µg/mL (≈ 1.51 µM); in the assay with Streptococcus agalactiae, 1 µg/mL (≈ 3.02 µM); in assay [15], 0.25 µg/mL (≈ 0.754 µM); with Enterococcus faecalis it was 1 µg/mL (≈ 3.02 µM); with Enterococcus faecium it was 4 µg/mL (≈ 12.1 µM). The MIC50 turned out to be 0.008 µg/mL (≈ 0.0241 µM) against Haemophilus influenzae; 0.06 µg/mL (≈ 0.181 µM) with Moraxella catarrhalis; 64 µg/mL (≈ 193 µM) in the assay on Escherichia coli; 0.03 µg/mL (≈ 0.0905 µM) against Klebsiella aerogenes; 0.12 µg/mL (≈ 0.362 µM) with Serratia marcescens; 0.03 µg/mL (≈ 0.0905 µM) against Proteus mirabilis. In addition, the MIC50 is 32 µg/mL (≈ 96.6 µM) in the assay with Providencia stuartii, 2 µg/mL (≈ 6.04 µM) against Citrobacter freundii and 0.25 µg/mL (≈ 0.754 µM) with Pseudomonas aeruginosa. For the same molecule, the MIC90 in the assay on Streptococcus pneumoniae [8] is 64 µg/mL (≈ 193 µM); in the assay with Staphylococcus aureus [9], > 32 µg/mL; in the assay on Staphylococcus aureus [10] it was > 32 µg/mL; in the assay with Staphylococcus aureus [11], 32 µg/mL (≈ 96.6 µM); in assay [12], 0.5 µg/mL (≈ 1.51 µM); in assay [13], 64 µg/mL (≈ 193 µM). In addition, the MIC90 in assay [14] was 128 µg/mL (≈ 386 µM); against Streptococcus pyogenes, 1 µg/mL (≈ 3.02 µM); against Streptococcus agalactiae it was 1 µg/mL (≈ 3.02 µM); in assay [15] it was 1 µg/mL (≈ 3.02 µM); against Enterococcus faecalis, > 16 µg/mL; in the assay on Enterococcus faecium it was > 16 µg/mL. The MIC90 worked out at 0.015 µg/mL (≈ 0.0453 µM) against Haemophilus influenzae; 0.06 µg/mL (≈ 0.181 µM) against Moraxella catarrhalis; 256 µg/mL (≈ 773 µM) against Escherichia coli; 0.03 µg/mL (≈ 0.0905 µM) with Klebsiella aerogenes; 0.25 µg/mL (≈ 0.754 µM) in the assay with Serratia marcescens; 0.06 µg/mL (≈ 0.181 µM) in the assay with Proteus mirabilis. The results for the MIC90 with Providencia stuartii, against Citrobacter freundii and against Pseudomonas aeruginosa were 64 µg/mL (≈ 193 µM), > 4 µg/mL and 0.5 µg/mL (≈ 1.51 µM), respectively. Moreover, the MIC in the assay on Haemophilus influenzae is 0.008 µg/mL (≈ 0.0241 µM); with Staphylococcus aureus [16] it was 0.6 µg/mL (≈ 1.81 µM); with Staphylococcus aureus [17], 3 µg/mL (≈ 9.05 µM); with Staphylococcus aureus [18], 12 µg/mL (≈ 36.2 µM); against Staphylococcus aureus [19] it was 12 µg/mL (≈ 36.2 µM).

In the assay with Streptococcus pneumoniae [20], `CC[C@H]1OC(=O)[C@H](C)[C@@H](O[C@H]2C[C@@](C)(OC)[C@@H](O)[C@H](C)O2)[C@H](C)[C@@H](O[C@@H]2O[C@H](C)C[C@H](N(C)C)[C@H]2O)[C@](C)(O)C[C@@H](C)C(=O)[C@H](C)[C@@H](O)[C@]1(C)O` [ERYTHROMYCIN] yielded an MIC50 of 0.06 µg/mL (≈ 0.0818 µM) and an MIC90 of 16 µg/mL (≈ 21.8 µM).
